Data: ChEMBL document CHEMBL1143126, “Synthesis, cytotoxic evaluation, and DNA binding of novel thiazolo[5,4-b]quinoline derivatives” (Bioorg Med Chem, 2008)

How the values were obtained:
DNA [1] = experiment: Displacement of ethidium bromide from calf thymus DNA; type: nucleic-acid assay; details: Bos taurus
Summary of the method: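 Fluorescence quenching of the DNA–ethidium bromide complex in Tris–HCl pH 7.4 with 0.15 M NaCl and ethidium bromide. Emission read at 584 nm with excitation at 546 nm, corrected for dilution. Precipitation was monitored by 600 nm light scatter at 90°. Qmax is the maximum quenching; Q50 is the concentration giving 50% quenching. Means of three experiments, SD.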

SW-620 = experiment: Antiproliferative activity against human SW620 cells after 72 hrs by MTT assay; type: functional, cell-based; details: SW-620, 72 h
Summary of the method: (§1)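 Cells seeded at 4.5–5.0 · 10⁴ cells/ml/well in 24-well plates, then incubated with or without compounds added in DMSO. After 72 h, MTT in PBS pH 7.2 was added. Formazan was dissolved in DMSO and the plates centrifuged, then absorbance was read at 540 nm. % growth inhibition = (1 − treated/untreated absorbance) × 100.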

K562 = experiment: Antiproliferative activity against human K562 cells after 72 hrs by MTT assay; type: functional, cell-based; details: K562, 72 h; summary of the method: as §1
DNA [2] = experiment: Ratio of Qmax for calf thymus DNA to Q50 for calf thymus DNA; type: nucleic-acid assay; details: Bos taurus
Summary of the method: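 Efficiency index calculated as Qmax/Q50 from ethidium displacement titrations (Tris–HCl pH 7.4, 0.15 M NaCl). Compounds were added serially from DMSO stocks (DMSO ≤8%), and quenching was read at 584 nm with 546 nm excitation. Qmax is the maximum quenching; Q50 is the concentration for 50% quenching of bound ethidium.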

[3] = Antiproliferative activity against human C33 cells after 72 hrs by MTT assay; type: functional, cell-based; details: C33, 72 h; summary of the method: as §1
SW480 = experiment: Antiproliferative activity against human SW480 cells after 72 hrs by MTT assay; type: functional, cell-based; details: SW480, 72 h; summary of the method: as §1
HeLa = experiment: Antiproliferative activity against human HeLa cells after 72 hrs by MTT assay; type: functional, cell-based; summary of the method: as §1

SMILES	Q50 (DNA [1]) [µM]	IC50 (SW-620) [µM]	IC50 (K562) [µM]	Ratio (DNA [2])	IC50 [3] [µM]	IC50 (SW480) [µM]	IC50 (HeLa) [µM]
CCN(CC)CCNc1nc2c(Cl)c3ccccc3nc2s1	11.1	15.2	9.28	2.36	9.35	19.5	12.9
COc1cc(NS(C)(=O)=O)ccc1Nc1c2ccccc2nc2ccccc12 [AMSACRINE]					8.8		
Nc1cc(CO)cc(Nc2c3ccccc3nc3ccccc23)c1	7.36			6.49			
CSc1nc2c(Nc3cccc(C(F)(F)F)c3)c3ccccc3nc2s1	0.53			3.08	59.7		
CNc1cccc(Nc2c3ccccc3nc3sc(SC)nc23)c1	4.18	119		2.37	134	101	
COc1ccc(Nc2c3ccccc3nc3sc(SC)nc23)cc1	9.48	111	77.2	0.39	> 200	> 200	> 200
CSc1nc2c(Nc3ccc(Cl)cc3)c3ccccc3nc2s1	2.19	146		0.84	> 200	> 200	124
CSc1nc2c(Nc3cccc(N)c3)c3ccccc3nc2s1	6.96	> 200	143	1.17	139	> 200	176
CSc1nc2c(Nc3cccc([N+](=O)[O-])c3)c3ccccc3nc2s1		161	> 200		> 200	> 200	152
CCN(CC)CCNc1nc2c(Nc3ccccc3)c3ccccc3nc2s1	52.5			0.46	22.4		
CCN(CC)CCNc1c2ccccc2nc2sc(SC)nc12	9.44	16.9	7.85	4.87	9.06	28	13
COc1cccc(Nc2c3ccccc3nc3sc(SC)nc23)c1	3.71	26.6	22.2	1.79	75.4	66.7	25.3
CSc1nc2c(Nc3cccc(Cl)c3)c3ccccc3nc2s1	1.29	130		2	129	111	
CSc1nc2c(Nc3ccc(C#N)cc3)c3ccccc3nc2s1	14.3	> 200	120	0.9	> 200	> 200	140
CSc1nc2c(Nc3cccc(C#N)c3)c3ccccc3nc2s1	11.5	43.8	8.01	0.68	15.1	28.7	7.75
CSc1nc2c(Nc3ccccc3)c3ccccc3nc2s1	13.6	> 200	> 200	0.31	154	> 200	> 200
CCN(CC)CCNC(=O)c1cccc(Nc2c3ccccc3nc3sc(SC)nc23)c1	16.6	19.7	12.5	1.39	19.9	13.6	21.7
CSc1nc2c(Nc3cccc(O)c3)c3ccccc3nc2s1	7.64	146	173	2.15	146	147	> 200
CSc1nc2c(Nc3cccc(NC(C)=O)c3)c3ccccc3nc2s1	18.4	154	85.3	0.82	> 200	> 200	> 200
CSc1nc2c(Nc3cc(N)cc(CO)c3)c3ccccc3nc2s1	22.6	184	143	0.79	> 200	> 200	> 200
